In brackets after ≈: the same amount, converted by molar mass.
Legend:
Klebsiella aerogenes = assay: Minimum inhibitory concentration of compound against Enterobacter aerogenes delta 220; type: functional
Klebsiella pneumoniae = assay: Minimum inhibitory concentration of compound against Klebsiella pneumoniae delta 217; type: functional
Escherichia coli [1] = assay: Antibacterial activity againist Escherichia coli 120 infected NMRI mice after peroral administration; type: functional; conditions: po
Outline: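 ED50 in NMRI mice infected intraperitoneally with E. coli 120; compound given orally immediately and 5 h after infection.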

Neisseria gonorrhoeae [2] = assay: Minimum inhibitory concentration of compound against Neisseria gonorrhoeae AS 7720; type: functional
Outline: (§1)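 Agar dilution on Kellogg agar, 10⁶ colony forming units, incubated 20 h at 36 °C in 5% CO₂; MIC is the lowest concentration giving no visible growth.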

Proteus mirabilis = assay: Minimum inhibitory concentration against Proteus mirabilis delta 89; type: functional
Salmonella typhimurium = assay: Minimum inhibitory concentration of compound against Salmonella Typhimurium delta 119; type: functional, Salmonella enterica subsp. enterica serovar Typhimurium; conditions: Salmonella enterica
Neisseria gonorrhoeae [3] = assay: Minimum inhibitory concentration of compound against Neisseria gonorrhoeae W2; type: functional; outline: as §1
Escherichia coli [4] = assay: Minimum inhibitory concentration of compound against Escherichia coli delta 120; type: functional

MIC (Klebsiella aerogenes) [µg/mL] | MIC (Klebsiella pneumoniae) [µg/mL] | MIC (Neisseria gonorrhoeae [2]) [µg/mL] | MIC (Proteus mirabilis) [µg/mL] | MIC (Salmonella typhimurium) [µg/mL] | MIC (Neisseria gonorrhoeae [3]) [µg/mL] | MIC (Escherichia coli [4]) [µg/mL] | SMILES | ED50 (Escherichia coli [1]) [mg/kg]
> 50 | 3.12 (≈ 10.4 µM) | 2 (≈ 6.66 µM) | 12.5 (≈ 41.6 µM) | 6.25 (≈ 20.8 µM) | 8 (≈ 26.7 µM) | 25 (≈ 83.3 µM) | Cc1ccc(S(=O)(=O)N2N=Cc3ccccc3B2O)cc1 | ~25
 |  |  |  | > 50 |  | > 50 | Cc1ccc(S(=O)(=O)N2N=Cc3c(Cl)cc(N(C)C)cc3B2O)cc1 | > 300
 |  |  |  | > 50 |  | > 50 | CS(=O)(=O)N1N=Cc2ccccc2B1O | 
> 50 | 50 (≈ 144 µM) |  | 10 (≈ 28.9 µM) | > 50 |  | > 50 | Cc1cc(C)c(S(=O)(=O)N2N=Cc3c(F)cccc3B2O)c(C)c1 | > 100
> 50 | 50 (≈ 109 µM) | 0.5 (≈ 1.09 µM) | 6.25 (≈ 13.6 µM) | 50 (≈ 109 µM) | 2 (≈ 4.36 µM) | > 50 | O=S(=O)(c1cc(Cl)c(Cl)cc1Cl)N1N=Cc2oc(Br)cc2B1O | > 300
 |  |  |  | > 50 |  | > 50 | Cc1ccc(S(=O)(=O)N2N=Cc3ccc(O)cc3B2O)cc1 | ~300
> 50 | 50 (≈ 107 µM) | 1 (≈ 2.14 µM) | 6.25 (≈ 13.3 µM) | > 50 | 8 (≈ 17.1 µM) | > 50 | O=S(=O)(c1cc(Cl)c(Cl)cc1Cl)N1N=Cc2cc(Br)ccc2B1O | > 300
 |  |  |  | > 50 |  | > 50 | Cc1ccc(S(=O)(=O)N2N=Cc3ccc(F)cc3B2O)cc1 | ~250
25 (≈ 82.2 µM) | 1.56 (≈ 5.13 µM) | 1 (≈ 3.29 µM) | 3.12 (≈ 10.3 µM) | 3.12 (≈ 10.3 µM) | 8 (≈ 26.3 µM) | 12.5 (≈ 41.1 µM) | Cc1ccc(S(=O)(=O)N2N=Cc3oc(C)cc3B2O)cc1 | ~10
25 (≈ 67.7 µM) | 3.12 (≈ 8.46 µM) | 2 (≈ 5.42 µM) | 3.12 (≈ 8.46 µM) | 3.12 (≈ 8.46 µM) | 8 (≈ 21.7 µM) | 12.5 (≈ 33.9 µM) | Cc1ccc(S(=O)(=O)N2N=Cc3oc(Br)cc3B2O)cc1 | ~30
> 50 | 6.25 (≈ 16.5 µM) | 1 (≈ 2.64 µM) | 1.56 (≈ 4.12 µM) | 6.25 (≈ 16.5 µM) | 2 (≈ 5.28 µM) | 25 (≈ 66 µM) | Cc1ccc(S(=O)(=O)N2N=Cc3cc(Br)ccc3B2O)cc1 | ~40
12.5 (≈ 38.7 µM) | 3.12 (≈ 9.66 µM) | 2 (≈ 6.19 µM) | 6.25 (≈ 19.3 µM) | 3.12 (≈ 9.66 µM) | 2 (≈ 6.19 µM) | 12.5 (≈ 38.7 µM) | CCS(=O)(=O)N1N=Cc2sc(Br)cc2B1O | 
50 (≈ 159 µM) | 1.56 (≈ 4.97 µM) | 1 (≈ 3.18 µM) | 3.12 (≈ 9.93 µM) | 3.12 (≈ 9.93 µM) | 8 (≈ 25.5 µM) | 12.5 (≈ 39.8 µM) | Cc1ccc(S(=O)(=O)N2N=Cc3cc(C)ccc3B2O)cc1 | ~15
12.5 (≈ 36.7 µM) | 1.56 (≈ 4.58 µM) | 0.5 (≈ 1.47 µM) | 1.56 (≈ 4.58 µM) | 1.56 (≈ 4.58 µM) | 0.5 (≈ 1.47 µM) | 12.5 (≈ 36.7 µM) | Cc1cc2c(s1)C=NN(S(=O)(=O)c1ccccc1Cl)B2O | 49
 |  |  |  | 50 (≈ 143 µM) |  | > 50 | O=[N+]([O-])c1ccc(S(=O)(=O)N2N=Cc3c(F)cccc3B2O)cc1 | ~100
> 50 | 6.25 (≈ 23.4 µM) | 8 (≈ 29.9 µM) | 6.25 (≈ 23.4 µM) | 12.5 (≈ 46.8 µM) | 8 (≈ 29.9 µM) | > 50 | Cc1ccc2c(c1)C=NN(S(=O)(=O)N(C)C)B2O | 
3.12 (≈ 11.5 µM) | 0.39 (≈ 1.43 µM) | 1 (≈ 3.67 µM) | 0.78 (≈ 2.87 µM) | 0.78 (≈ 2.87 µM) | 1 (≈ 3.67 µM) | 1.56 (≈ 5.73 µM) | CCCS(=O)(=O)N1N=Cc2sc(C)cc2B1O | 4.5
 |  |  |  | > 50 |  | > 50 | CC1=NN(S(=O)(=O)c2ccc(C)cc2)B(O)c2ccccc21 | ~100
25 (≈ 61.7 µM) | 1.56 (≈ 3.85 µM) | 0.5 (≈ 1.23 µM) | 0.78 (≈ 1.92 µM) | 3.12 (≈ 7.69 µM) | 1 (≈ 2.47 µM) | 25 (≈ 61.7 µM) | O=S(=O)(c1ccccc1Cl)N1N=Cc2sc(Br)cc2B1O | 39
 |  |  |  | > 50 |  | > 50 | Cc1ccc(S(=O)(=O)N2N=Cc3c(ccn3C)B2O)cc1 | > 300
25 (≈ 96.8 µM) | 1.56 (≈ 6.04 µM) | 8 (≈ 31 µM) | 25 (≈ 96.8 µM) | 3.12 (≈ 12.1 µM) | 8 (≈ 31 µM) | 6.25 (≈ 24.2 µM) | CCCS(=O)(=O)N1N=Cc2sccc2B1O | 28
50 (≈ 157 µM) | 10 (≈ 31.3 µM) | 8 (≈ 25.1 µM) | 6.25 (≈ 19.6 µM) | 10 (≈ 31.3 µM) | 8 (≈ 25.1 µM) | 25 (≈ 78.3 µM) | Nc1ccc(S(=O)(=O)N2N=Cc3c(F)cccc3B2O)cc1 | 65
> 50 | 0.78 (≈ 1.9 µM) | 1 (≈ 2.44 µM) | 3.12 (≈ 7.61 µM) | 3.12 (≈ 7.61 µM) | 8 (≈ 19.5 µM) | 6.25 (≈ 15.2 µM) | O=[N+]([O-])c1ccc(S(=O)(=O)N2N=Cc3cc(Br)ccc3B2O)cc1 | ~25
 |  |  |  | > 50 |  | > 50 | Cc1ccc(S(=O)(=O)N2N=Cc3cc(Cl)c(Cl)cc3B2O)cc1 | > 100

MIC (Klebsiella aerogenes) [µg/mL] | MIC (Klebsiella pneumoniae) [µg/mL] | MIC (Neisseria gonorrhoeae [2]) [µg/mL] | MIC (Proteus mirabilis) [µg/mL] | MIC (Salmonella typhimurium) [µg/mL] | MIC (Neisseria gonorrhoeae [3]) [µg/mL] | MIC (Escherichia coli [4]) [µg/mL] | SMILES | ED50 (Escherichia coli [1]) [mg/kg]
 |  |  |  | > 50 |  | > 50 | Cc1ccc(S(=O)(=O)N2N=C(c3ccccc3)c3ccccc3B2O)cc1 | > 300
 |  |  |  | > 50 |  | > 50 | Cc1ccc(S(=O)(=O)N2N=Cc3ccc(C(=O)O)cc3B2O)cc1 | 
 |  |  |  | > 50 |  | > 50 | Cc1ccc(S(=O)(=O)N2N=Cc3c(Cl)cc(Cl)cc3B2O)cc1 | > 100
> 50 | > 50 |  | > 50 | > 50 |  | > 50 | Cc1ccc(S(=O)(=O)N2N=Cc3c(C)ccc(C)c3B2O)cc1 | > 600
25 (≈ 70.5 µM) | 1.25 (≈ 3.52 µM) | 0.5 (≈ 1.41 µM) | 1.56 (≈ 4.4 µM) | 2.5 (≈ 7.05 µM) | 1 (≈ 2.82 µM) | 10 (≈ 28.2 µM) | CCc1cc2c(s1)B(O)N(S(=O)(=O)c1ccccc1Cl)N=C2 | 24
> 50 | > 50 |  | 25 (≈ 61.4 µM) | > 50 |  | > 50 | O=S(=O)(c1cc(Cl)c(Cl)cc1Cl)N1N=Cc2c(F)cccc2B1O | > 300
25 (≈ 74.8 µM) | 1.25 (≈ 3.74 µM) | 0.25 (≈ 0.748 µM) | 1.25 (≈ 3.74 µM) | 1.56 (≈ 4.67 µM) | 0.5 (≈ 1.5 µM) | 6.25 (≈ 18.7 µM) | CCc1cc2c(s1)B(O)N(S(=O)(=O)c1ccc(C)cc1)N=C2 | 9
> 50 | 50 (≈ 132 µM) |  | 50 (≈ 132 µM) | > 50 |  | > 50 | Cc1ccc(S(=O)(=O)N2N=Cc3c(ccn3Cc3ccccc3)B2O)cc1 | > 600
> 50 | 10 (≈ 31.8 µM) | 2 (≈ 6.37 µM) | 5 (≈ 15.9 µM) | 50 (≈ 159 µM) | 8 (≈ 25.5 µM) | > 50 | Cc1ccc(S(=O)(=O)N2N=Cc3c(C)cccc3B2O)cc1 | > 100
25 (≈ 63.8 µM) | 1.25 (≈ 3.19 µM) | 0.5 (≈ 1.28 µM) | 1.25 (≈ 3.19 µM) | 6.25 (≈ 16 µM) | 1 (≈ 2.55 µM) | 25 (≈ 63.8 µM) | CC(=O)Nc1ccc(S(=O)(=O)N2N=Cc3cc(C)ccc3B2O)c(Cl)c1 | 16
> 50 | 25 (≈ 78.6 µM) | 2 (≈ 6.29 µM) | 3.12 (≈ 9.81 µM) | 25 (≈ 78.6 µM) | 8 (≈ 25.1 µM) | > 50 | Cc1ccc(S(=O)(=O)N2N=Cc3c(F)cccc3B2O)cc1 | 5
 |  |  |  | > 50 |  | > 50 | Cc1ccc(S(=O)(=O)N2N=Cc3c(Br)cccc3B2O)cc1 | > 100
> 50 | 12.5 (≈ 49.4 µM) | > 8 | 50 (≈ 198 µM) | 50 (≈ 198 µM) | > 8 | > 50 | CN(C)S(=O)(=O)N1N=Cc2ccccc2B1O | 57
> 50 | 50 (≈ 159 µM) |  | 50 (≈ 159 µM) | > 50 |  | > 50 | Cc1ccc(S(=O)(=O)N2N=Cc3cc(N)ccc3B2O)cc1 | > 300
 |  |  |  | > 50 |  | > 50 | Cc1ccc(S(=O)(=O)N2N=Cc3ccc(N(C)C)cc3B2O)cc1 | 100
 |  |  |  | > 50 |  | > 50 | Cc1ccc(S(=O)(=O)N2N=Cc3c(Cl)cccc3B2O)cc1 | ~100
> 50 | > 50 |  | 50 (≈ 130 µM) | > 50 |  | > 50 | Cc1ccc(S(=O)(=O)N2N=Cc3scc(Br)c3B2O)cc1 | > 300
25 (≈ 79.3 µM) | 1.56 (≈ 4.95 µM) | 2 (≈ 6.35 µM) | 0.39 (≈ 1.24 µM) | 3.12 (≈ 9.9 µM) | 8 (≈ 25.4 µM) | 6.25 (≈ 19.8 µM) | Cc1ccc2c(c1)C=NN(S(=O)(=O)c1ccc(N)cc1)B2O | 5
10 (≈ 37.6 µM) | 1.25 (≈ 4.7 µM) | 2 (≈ 7.52 µM) | 1.56 (≈ 5.86 µM) | 2.5 (≈ 9.39 µM) | 2 (≈ 7.52 µM) | 6.25 (≈ 23.5 µM) | CCCS(=O)(=O)N1N=Cc2cc(C)ccc2B1O | 73
 |  |  |  | > 50 |  | > 50 | Cc1ccc(S(=O)(=O)N2N=Cc3cc(N(C)C)ccc3B2O)cc1 | > 300
 |  |  |  | > 50 |  | > 50 | CC(=O)Nc1ccc2c(c1)B(O)N(S(=O)(=O)c1ccc(C)cc1)N=C2 | > 300
6.25 (≈ 21.8 µM) | 0.78 (≈ 2.73 µM) | 1 (≈ 3.49 µM) | 1.56 (≈ 5.45 µM) | 1.56 (≈ 5.45 µM) | 1 (≈ 3.49 µM) | 6.25 (≈ 21.8 µM) | Cc1cc2c(s1)B(O)N(S(=O)(=O)CC(C)C)N=C2 | 5
> 50 | > 50 | 2 (≈ 5.15 µM) | 50 (≈ 129 µM) | > 50 | 8 (≈ 20.6 µM) | > 50 | Cc1ccc(S(=O)(=O)N2N=Cc3cc4c(cc3B2O)-c2ccccc2C4)cc1 | > 600
